Assay results taken from ChEMBL document CHEMBL3046965, “Synthesis and quantitative structure-antifungal activity relationships of clovane derivatives against Botrytis cinerea” (2009).

Experiments:
Type in all cases: functional
Settings in all cases: UCA 992, 144 h
Botrytis cinerea [1] = experiment: Antifungal activity against Botryotinia fuckeliana UCA 992 assessed as inhibition of radial growth at 200 ug/mL after 6 days relative to control
In short: (§1)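 Radial growth assay on glucose-malt-peptone-agar (61 g/L, pH 6.5-7.0). Compounds dissolved in EtOH, giving 50-200 mg L-1 final in the medium, with equal EtOH in control and treated plates. A 5 mm mycelial disk from an actively growing culture was placed at the plate centre and radial growth followed for 6 days. % inhibition = 100 - [(treated growth/control growth) × 100]. At least three independent experiments, each in triplicate, ± SD.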

Botrytis cinerea [2] = experiment: Antifungal activity against Botryotinia fuckeliana UCA 992 assessed as inhibition of radial growth at 50 ug/mL after 6 days relative to control; in short: as §1
Botrytis cinerea [3] = experiment: Antifungal activity against Botryotinia fuckeliana UCA 992 assessed as inhibition of radial growth at 100 ug/mL after 6 days relative to control; in short: as §1

Structure (SMILES): CC1(C)C[C@H](OCCN2C(=O)c3ccccc3C2=O)[C@]23CC[C@@H](O)[C@@](C)(CC[C@@H]12)C3
- inhibition at 200 µg/mL (Botrytis cinerea [1]): 60%
- inhibition at 50 µg/mL (Botrytis cinerea [2]): 50%
- inhibition at 100 µg/mL (Botrytis cinerea [3]): 55%

Structure (SMILES): CC1(C)C[C@H](OCCS)[C@]23CC[C@@H](O)[C@@](C)(CC[C@@H]12)C3
- inhibition at 200 µg/mL (Botrytis cinerea [1]): 28%
- inhibition at 50 µg/mL (Botrytis cinerea [2]): 27%
- inhibition at 100 µg/mL (Botrytis cinerea [3]): 27%

Structure (SMILES): CO[C@H]1CC(C)(C)[C@@H]2CC[C@@]3(C)C[C@]12CCC3=O
- inhibition at 200 µg/mL (Botrytis cinerea [1]): 76%
- inhibition at 50 µg/mL (Botrytis cinerea [2]): 17%
- inhibition at 100 µg/mL (Botrytis cinerea [3]): 42%

Structure (SMILES): CC1(C)C[C@H](O)[C@]23CC[C@@H](O)[C@@](C)(CC[C@@H]12)C3 [CLOVANEDIOL]
- inhibition at 200 µg/mL (Botrytis cinerea [1]): 63%
- inhibition at 50 µg/mL (Botrytis cinerea [2]): 36%
- inhibition at 100 µg/mL (Botrytis cinerea [3]): 50%

Structure (SMILES): CO[C@H]1CC(C)(C)[C@@H]2CC[C@@]3(CO)C[C@]12CC[C@H]3O
- inhibition at 200 µg/mL (Botrytis cinerea [1]): 24%
- inhibition at 50 µg/mL (Botrytis cinerea [2]): 2%
- inhibition at 100 µg/mL (Botrytis cinerea [3]): 9%

Structure (SMILES): CC1(C)C[C@H](OCCCl)[C@]23CC[C@@H](O)[C@@](C)(CC[C@@H]12)C3
- inhibition at 200 µg/mL (Botrytis cinerea [1]): 66%
- inhibition at 50 µg/mL (Botrytis cinerea [2]): 56%
- inhibition at 100 µg/mL (Botrytis cinerea [3]): 64%

Structure (SMILES): CC1(C)C[C@H](OCCn2cncn2)[C@]23CC[C@@H](O)[C@@](C)(CC[C@@H]12)C3
- inhibition at 200 µg/mL (Botrytis cinerea [1]): 86%
- inhibition at 50 µg/mL (Botrytis cinerea [2]): 34%
- inhibition at 100 µg/mL (Botrytis cinerea [3]): 57%

Structure (SMILES): CC1(C)C[C@H](OCCO)[C@]23CC[C@@H](O)[C@@](C)(CC[C@@H]12)C3
- inhibition at 200 µg/mL (Botrytis cinerea [1]): 60%
- inhibition at 50 µg/mL (Botrytis cinerea [2]): 48%
- inhibition at 100 µg/mL (Botrytis cinerea [3]): 54%

Structure (SMILES): CO[C@H]1CC(C)(C)[C@@H]2CC[C@@]3(C)C[C@]12CC[C@@H]3O
- inhibition at 200 µg/mL (Botrytis cinerea [1]): 65%
- inhibition at 50 µg/mL (Botrytis cinerea [2]): 29%
- inhibition at 100 µg/mL (Botrytis cinerea [3]): 43%

Structure (SMILES): CC(C)(C)O[C@H]1CC(C)(C)[C@@H]2CC[C@@]3(C)C[C@]12CC[C@H]3O
- inhibition at 200 µg/mL (Botrytis cinerea [1]): 78%
- inhibition at 50 µg/mL (Botrytis cinerea [2]): 59%
- inhibition at 100 µg/mL (Botrytis cinerea [3]): 66%

Structure (SMILES): CO[C@H]1CC(C)(C)[C@@H]2CC[C@@]3(C)C[C@]12CC[C@H]3O [2BETA-METHOXYCLOVAN-9ALPHA-OL]
- inhibition at 200 µg/mL (Botrytis cinerea [1]): 83%
- inhibition at 50 µg/mL (Botrytis cinerea [2]): 49%
- inhibition at 100 µg/mL (Botrytis cinerea [3]): 60%

Structure (SMILES): CC1(C)C[C@H](SCCS)[C@]23CC[C@@H](O)[C@@](C)(CC[C@@H]12)C3
- inhibition at 200 µg/mL (Botrytis cinerea [1]): 38%
- inhibition at 50 µg/mL (Botrytis cinerea [2]): 32%
- inhibition at 100 µg/mL (Botrytis cinerea [3]): 34%

Structure (SMILES): CC1(C)C[C@H](OCC[N+](=O)[O-])[C@]23CC[C@@H](O)[C@@](C)(CC[C@@H]12)C3
- inhibition at 200 µg/mL (Botrytis cinerea [1]): 90%
- inhibition at 50 µg/mL (Botrytis cinerea [2]): 80%
- inhibition at 100 µg/mL (Botrytis cinerea [3]): 86%

Structure (SMILES): CC1(C)CC(=O)[C@]23CCC(=O)[C@@](C)(CC[C@@H]12)C3
- inhibition at 200 µg/mL (Botrytis cinerea [1]): 36%
- inhibition at 50 µg/mL (Botrytis cinerea [2]): 21%
- inhibition at 100 µg/mL (Botrytis cinerea [3]): 25%

Structure (SMILES): CC1(C)C[C@H](OCCBr)[C@]23CC[C@@H](O)[C@@](C)(CC[C@@H]12)C3
- inhibition at 200 µg/mL (Botrytis cinerea [1]): 77%
- inhibition at 50 µg/mL (Botrytis cinerea [2]): 68%
- inhibition at 100 µg/mL (Botrytis cinerea [3]): 73%

Structure (SMILES): CC1(C)C[C@H](OCCSc2ccccc2)[C@]23CC[C@@H](O)[C@@](C)(CC[C@@H]12)C3
- inhibition at 200 µg/mL (Botrytis cinerea [1]): 24%
- inhibition at 50 µg/mL (Botrytis cinerea [2]): 6%
- inhibition at 100 µg/mL (Botrytis cinerea [3]): 12%

Structure (SMILES): CC1(C)C[C@H](OCCI)[C@]23CC[C@@H](O)[C@@](C)(CC[C@@H]12)C3
- inhibition at 200 µg/mL (Botrytis cinerea [1]): 70%
- inhibition at 50 µg/mL (Botrytis cinerea [2]): 65%
- inhibition at 100 µg/mL (Botrytis cinerea [3]): 67%

Structure (SMILES): C=CCO[C@H]1CC(C)(C)[C@@H]2CC[C@@]3(C)C[C@]12CC[C@H]3O
- inhibition at 200 µg/mL (Botrytis cinerea [1]): 82%
- inhibition at 50 µg/mL (Botrytis cinerea [2]): 63%
- inhibition at 100 µg/mL (Botrytis cinerea [3]): 72%

Structure (SMILES): CC1(C)C[C@H](OCCOc2ccc([N+](=O)[O-])cc2)[C@]23CC[C@@H](O)[C@@](C)(CC[C@@H]12)C3
- inhibition at 200 µg/mL (Botrytis cinerea [1]): 81%
- inhibition at 50 µg/mL (Botrytis cinerea [2]): 76%
- inhibition at 100 µg/mL (Botrytis cinerea [3]): 79%

Structure (SMILES): CC1(C)C[C@H](OCCn2ccnc2)[C@]23CC[C@@H](O)[C@@](C)(CC[C@@H]12)C3
- inhibition at 200 µg/mL (Botrytis cinerea [1]): 98%
- inhibition at 50 µg/mL (Botrytis cinerea [2]): 67%
- inhibition at 100 µg/mL (Botrytis cinerea [3]): 84%

Structure (SMILES): CC1(C)C[C@H](O)[C@]23CC[C@H](O)[C@@](C)(CC[C@@H]12)C3
- inhibition at 200 µg/mL (Botrytis cinerea [1]): 30%
- inhibition at 50 µg/mL (Botrytis cinerea [2]): 21%
- inhibition at 100 µg/mL (Botrytis cinerea [3]): 24%

Structure (SMILES): CC1(C)C[C@H](OCCN)[C@]23CC[C@@H](O)[C@@](C)(CC[C@@H]12)C3
- inhibition at 200 µg/mL (Botrytis cinerea [1]): 97%
- inhibition at 50 µg/mL (Botrytis cinerea [2]): 50%
- inhibition at 100 µg/mL (Botrytis cinerea [3]): 82%

Structure (SMILES): CC1(C)C[C@H](OCCSC(=N)N)[C@]23CC[C@@H](O)[C@@](C)(CC[C@@H]12)C3
- inhibition at 200 µg/mL (Botrytis cinerea [1]): 97%
- inhibition at 50 µg/mL (Botrytis cinerea [2]): 70%
- inhibition at 100 µg/mL (Botrytis cinerea [3]): 83%
